Test results: ChEMBL document CHEMBL3861968, “Neuroactive and Anti-inflammatory Frankincense Cembranes: A Structure-Activity Study” (J Nat Prod, 2016)

Tests used:
Type in all cases: cell-based
[1] = biological target: T1, Heat sensitive channel TRPV3 (Rattus norvegicus) (UniProt Q4QYD9); assay: Activation of rat TRPV3 overexpressed in HEK293 cells assessed as increase in 2-aminoethoxydiphenyl borate-induced intracellular calcium concentration by Fluo-4AM dye-based spectrofluorometry relative to ionomycin
T1 sequence (whole entry): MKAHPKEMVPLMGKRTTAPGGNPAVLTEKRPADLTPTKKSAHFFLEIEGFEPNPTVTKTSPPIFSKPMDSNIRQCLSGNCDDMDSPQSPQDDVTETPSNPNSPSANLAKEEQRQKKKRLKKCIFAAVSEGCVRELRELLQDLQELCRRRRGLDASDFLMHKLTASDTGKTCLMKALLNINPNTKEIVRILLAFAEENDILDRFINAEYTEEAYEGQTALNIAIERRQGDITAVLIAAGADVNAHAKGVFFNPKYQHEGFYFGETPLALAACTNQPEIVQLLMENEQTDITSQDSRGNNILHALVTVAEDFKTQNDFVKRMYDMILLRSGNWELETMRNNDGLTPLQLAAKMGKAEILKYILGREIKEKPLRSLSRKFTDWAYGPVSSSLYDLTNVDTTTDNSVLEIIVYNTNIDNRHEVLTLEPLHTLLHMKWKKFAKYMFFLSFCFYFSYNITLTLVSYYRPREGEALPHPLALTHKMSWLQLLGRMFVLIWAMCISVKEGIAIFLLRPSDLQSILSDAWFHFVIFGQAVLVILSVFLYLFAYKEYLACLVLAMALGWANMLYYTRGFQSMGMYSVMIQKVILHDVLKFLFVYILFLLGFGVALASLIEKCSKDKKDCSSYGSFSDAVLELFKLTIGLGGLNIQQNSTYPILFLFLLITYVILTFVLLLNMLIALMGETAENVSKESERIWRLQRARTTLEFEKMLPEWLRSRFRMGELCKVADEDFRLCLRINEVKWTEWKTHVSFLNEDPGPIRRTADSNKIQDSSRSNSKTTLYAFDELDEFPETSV
Procedure, shortened: (§1)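 Stable rat TRPV3 HEK293 cells in MEM with 10% FBS, 37 °C, 5% CO2. Pre-sensitized with 2-APB (100 μM). Loaded 1 h at room temperature with Fluo-4 AM (4 μM), washed, held in Tyrode's buffer pH 7.4 in a stirred cuvette. Untransfected HEK293 baseline subtracted. EC50 taken from sigmoidal variable-slope fit. Efficacy expressed relative to 4 μM ionomycin. At least triplicate.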

[2] = biological target: T2, Heat sensitive channel TRPV3 (Rattus norvegicus, UniProt Q4QYD9); assay: Activation of rat TRPV3 overexpressed in HEK293 cells assessed as increase in 2-aminoethoxydiphenyl borate-induced intracellular calcium concentration by Fluo-4AM dye-based spectrofluorometry; procedure, shortened: as §1
T2 sequence (Q4QYD9 whole entry): T1 sequence (whole entry)

[3] = biological target: T2, Heat sensitive channel TRPV3; assay: Antagonist activity at rat TRPV3 overexpressed in HEK293 cells assessed as inhibition of thymol-induced increase in intracellular Ca2+ levels preincubated for 5 mins prior to thymol-stimulation by Fluo-4AM dye-based spectrofluorometry
Procedure, shortened: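 Compounds added 5 min before thymol (100 μM). Thymol-alone response taken as 100%. IC50 of inhibition of the [Ca2+]i rise taken from sigmoidal variable-slope fit. At least triplicate. ANOVA with Bonferroni.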

[4] = Inhibition of TNFalpha-induced NFkappaB activation in mouse NIH-3T3 cells expressing NFkappaB (unknown origin) preincubated for 15 mins followed by TNFalpha addition measured after 6 hrs by luciferase reporter gene assay; conditions: NIH3T3
[5] = biological target: T3, Transient receptor potential cation channel subfamily V member 3 (Mus musculus, UniProt Q8K424); assay: Agonist activity at mouse YFP-tagged TRPV3 expressed in HEK293 cells assessed as increase in calcium influx by Fluo-2-AM dye based microscopic analysis
T3 sequence (Q8K424 whole entry): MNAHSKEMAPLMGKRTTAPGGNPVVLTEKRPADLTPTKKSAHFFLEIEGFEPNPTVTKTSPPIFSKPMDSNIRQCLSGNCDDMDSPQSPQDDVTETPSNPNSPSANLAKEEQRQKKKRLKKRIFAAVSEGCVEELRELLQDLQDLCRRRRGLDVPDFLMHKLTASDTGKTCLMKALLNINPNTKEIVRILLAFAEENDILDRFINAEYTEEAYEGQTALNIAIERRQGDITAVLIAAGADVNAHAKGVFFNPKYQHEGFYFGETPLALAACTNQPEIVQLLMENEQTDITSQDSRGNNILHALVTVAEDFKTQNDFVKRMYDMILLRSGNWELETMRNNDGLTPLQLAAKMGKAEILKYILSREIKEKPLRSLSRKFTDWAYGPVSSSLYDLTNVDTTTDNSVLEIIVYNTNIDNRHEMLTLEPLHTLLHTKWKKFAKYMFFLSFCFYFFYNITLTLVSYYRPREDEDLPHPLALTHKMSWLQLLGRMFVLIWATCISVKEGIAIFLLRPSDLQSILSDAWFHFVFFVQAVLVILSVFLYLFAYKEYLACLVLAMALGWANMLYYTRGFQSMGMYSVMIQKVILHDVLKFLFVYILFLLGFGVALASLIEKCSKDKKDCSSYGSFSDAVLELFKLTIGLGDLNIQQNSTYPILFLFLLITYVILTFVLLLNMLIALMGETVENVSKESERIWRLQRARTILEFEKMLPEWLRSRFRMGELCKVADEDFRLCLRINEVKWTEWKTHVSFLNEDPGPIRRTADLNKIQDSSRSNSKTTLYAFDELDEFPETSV

Structure (SMILES): CC1=C2CC/C(C)=C/CC[C@]3(C)O[C@@H]3CC/C(C)=C/[C@@H]2OC1=O
- Emax [1]: 21.3%
- EC50 [2]: 30.1 µM
- IC50 [3]: > 100 µM
- IC50 [4]: > 50 µM

Structure (SMILES): C/C1=C\CC[C@]2(C)O[C@@H]2C[C@]2(C(C)C)CC[C@@](C)(O2)[C@@H](O)CC1
- Emax [1]: 27.2%
- EC50 [2]: 25.4 µM
- IC50 [3]: > 100 µM
- IC50 [4]: > 50 µM

Structure (SMILES): CC1=C2CC/C(C)=C/CC[C@]3(C)O[C@@H]3CC/C(C)=C/[C@@H]2OC1
- IC50 [4]: > 50 µM

Structure (SMILES): C/C1=C\C[C@]2(C(C)C)CC[C@@](C)(O2)C(=O)CC/C(C)=C/CC1
- IC50 [4]: > 50 µM

Structure (SMILES): CC(=O)O[C@H]1CC/C(C)=C/CC[C@]2(C)O[C@@H]2C[C@]2(C(C)C)CC[C@@]1(C)O2
- Emax [1]: 57.7%
- EC50 [2]: 8.8 µM
- IC50 [3]: 13.2 µM
- IC50 [4]: > 50 µM

Structure (SMILES): CC(=O)O[C@H]1CC/C(C)=C/CC/C(C)=C/C[C@]2(C(C)C)CC[C@@]1(C)O2
- Emax [1]: 43.4%
- EC50 [2]: 1.4 µM
- IC50 [3]: 2.2 µM
- IC50 [4]: > 50 µM
- EC50 [5]: 16 µM

Structure (SMILES): Cc1ccc(C(C)C)c(O)c1 [THYMOL]
- Emax [1]: 49.4%
- EC50 [2]: 29 µM

Structure (SMILES): C/C1=C\C[C@]2(C(C)C)CC[C@@](C)(O2)[C@@H](OC(=O)Cc2ccccc2)CC/C(C)=C/CC1
- Emax [1]: 25.6%
- EC50 [2]: 1.2 µM
- IC50 [3]: 21.7 µM
- IC50 [4]: 22.4 µM

Structure (SMILES): C/C1=C\C[C@]2(C(C)C)CC[C@@](C)(O2)[C@H](O)CC/C(C)=C/CC1
- Emax [1]: 38%
- EC50 [2]: 7.3 µM
- IC50 [3]: 12.3 µM
- IC50 [4]: > 50 µM

Structure (SMILES): C/C1=C\C[C@]2(C(C)C)CC[C@@](C)(O2)[C@@H](OC(=O)c2ccccc2)CC/C(C)=C/CC1
- IC50 [4]: > 50 µM

Structure (SMILES): CC(=O)O[C@H]1CC[C@@]2(C)O[C@H]2CC/C(C)=C/C[C@]2(C(C)C)CC[C@@]1(C)O2
- Emax [1]: 31.6%
- EC50 [2]: 8.6 µM
- IC50 [3]: 21.1 µM
- IC50 [4]: > 50 µM

Structure (SMILES): NC(=O)c1sc(-c2ccsc2)cc1N
- IC50 [4]: 7.9 µM

Structure (SMILES): CCCCCCCCC(=O)O[C@H]1CC/C(C)=C/CC/C(C)=C/C[C@]2(C(C)C)CC[C@@]1(C)O2
- IC50 [4]: 35.5 µM

Structure (SMILES): C/C1=C\C[C@]2(C(C)C)CC[C@@](C)(O2)[C@@H](OC(=O)/C=C/c2ccccc2)CC/C(C)=C/CC1
- IC50 [4]: > 50 µM

Structure (SMILES): C/C1=C\CC/C(C)=C/C[C@](O)(C(C)C)CC/C(C)=C/CC1
- Emax [1]: 62.4%
- EC50 [2]: 0.17 µM
- IC50 [3]: 0.15 µM
- IC50 [4]: > 50 µM

Structure (SMILES): C/C1=C\C[C@]2(C(C)C)CC[C@@](C)(O2)[C@@H](O)CC/C(C)=C/CC1 [INCENSOLE]
- Emax [1]: 65.1%
- EC50 [2]: 2.1 µM
- IC50 [3]: 2.1 µM
- IC50 [4]: > 50 µM
